Rows were chosen to be rich in hits. Some 3.1% of all compounds tested hit in one or more screens of this group.
Env fusion inh – inhibitors of HIV Env-mediated cell fusion. 360,000 compounds, 1.1% hits. inhibition, % at 12.3 µM. HeLa-JRFL Env/CEM21 cell fusion, luciferase;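 active = mean replicate inhibition score of at least 50 and every replicate individually at or above 50; inconclusive = only one of the two criteria met; inactive = mean below 50 and not all replicates reaching 50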;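 note: 0% = plate neutral controls and 100% = maraviroc near 300 nM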
PGC1a acetyl inh – PGC1a acetylation modulation, inhibitor mode; U2OS PGC1a acetylation, AlphaScreen anti-acetyl-lysine; with virally co-expressed GCN5 acetyltransferase; AID 651687; inhibition, % at 15.6 µM; 350,000 compounds, 0.17% hits;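 active = every replicate shows inhibition of at least 40%; inconclusive = mean inhibition at least 40% but some replicate below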;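 note: 0% = neutral control wells and 100% = positive control wells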
EWS-Fli block – EWS/Fli transcriptional activity inhibition; A673 NR0B1-luciferase reporter, viability-normalised; inhibition, % at 12.6 µM; 350,000 compounds, 0.67% hits; AID 651661;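 active = mean inhibition of at least 50% after viability correction, with every replicate also passing that limit; inconclusive = mean reaches 50% but only one of two replicates passes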;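 note: firefly luciferase signal divided by Alamar Blue viability fluorescence both relative to DMSO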
FN deposition inh – fibronectin deposition inhibition. inhibition, % at 12.6 µM. AH1F fibroblasts, Alexa488-fibronectin deposition fluorescence, overnight. AID 743247. 350,000 compounds, 0.086% hits;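 active = mean inhibition across replicates of 30% or more, regardless of how many single replicates reach that level; inconclusive = mean under 30% yet at least half of replicates reach 30%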;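 note: positive control wells lacked labelled fibronectin entirely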
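Material – AH1F fibroblast monolayer, labelled fibronectin deposition · Reagent – labelled fibronectin 24 nM · Timing – 1 h adhesion, overnight exposure · Measured by – fluorescence at 485 nm excitation, 525 nm emission · Read-out – inhibition of fibronectin deposition signal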
PAX8 reporter – lowers PAX8-driven luciferase in RMG-I cells | inhibition, % at 12.6 µM | RMG-I TPO-luciferase reporter, SteadyGlo, 24 h | 360,000 compounds, 1.2% hits;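 active = mean replicate inhibition at least 60% with every replicate also reaching 60%; inconclusive = only one of the two criteria is met; inactive = mean below 60% and not all replicates reaching 60%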;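 note: luciferase light reporting Pax8 driven TPO promoter activity; plate controls were median of neutral control wells for no effect and mitoxantrone controls for full effect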
FGF22 binding – binders of recombinant human FGF22 by thermal shift | SYPRO orange fluorescence; percent of sucrose octasulfate shift, DMSO zero | Q9HCT0 | 340,000 compounds, 1.5% hits | activity (Tm shift, normalised), % at 9.99 µM;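 active = mean Tm shift, scaled 0 neutral to 100 positive control, at about 1.3% or above, every replicate too, limit read from the data; inconclusive = no clear call, values can overlap the other calls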
Target sequence (Q9HCT0 whole entry, looked up): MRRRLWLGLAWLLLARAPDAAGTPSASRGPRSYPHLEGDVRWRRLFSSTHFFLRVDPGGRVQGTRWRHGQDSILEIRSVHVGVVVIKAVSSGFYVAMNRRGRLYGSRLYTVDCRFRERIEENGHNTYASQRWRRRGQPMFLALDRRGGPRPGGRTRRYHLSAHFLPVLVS
The depositor's hits bear a star; [ ] = another dose, or the depositor's remark.

Results for Cc1nc(C)c(C(=O)N/N=C/c2cc(Br)ccc2O)s1 ?
Env fusion inh: -19.9; PGC1a acetyl inh: 30.7; EWS-Fli block: 20.9; FN deposition inh: -2.6; PAX8 reporter: 66.7*; FGF22 binding: 0.0

How did C[C@@H]1CCCCO[C@@H](CN(C)C(=O)C2CCCCC2)[C@@H](C)CN([C@@H](C)CO)C(=O)c2cc(NC(=O)Cc3ccccc3)ccc2O1 do in these assays?
Env fusion inh: -22.9[16.7 µM]; PGC1a acetyl inh: 3.0; EWS-Fli block: -0.6; PAX8 reporter: 3.1; FGF22 binding: -0.5

What do the screens show for `O=C(NCC(c1ccc(F)cc1)N1CCOCC1)c1cc(F)c(F)c(F)c1F` (stereo unspecified)?
Env fusion inh: -28.9; EWS-Fli block: 0.1; FN deposition inh: -6.4; PAX8 reporter: 10.9; FGF22 binding: 43.3*

Results for CCCCNS(=O)(=O)c1ccc(NC(=O)C2CCCO2)cc1 (stereo unspecified) ?
Env fusion inh: 25.6; PGC1a acetyl inh: 0.8; FN deposition inh: -3.0; PAX8 reporter: 5.3

What do the screens show for `O=C(NCCc1ccccc1)N1c2ccccc2Sc2ccccc21`?
Env fusion inh: 59.8*; PGC1a acetyl inh: 1.0; FN deposition inh: -13.4; PAX8 reporter: 10.6

What do the screens show for `CCCNC(=O)N(C)C[C@@H]1Oc2cc(C#CC(C)(C)O)ccc2S(=O)(=O)N([C@@H](C)CO)C[C@H]1C`?
PGC1a acetyl inh: 16.3; EWS-Fli block: -8.7; FN deposition inh: -12.0; PAX8 reporter: -12.6; FGF22 binding: -0.2

How did Cc1c(C(=O)OCc2ccccc2)[nH]c2c1C(=O)CC(c1ccco1)C2 (stereo unspecified) do in these assays?
PGC1a acetyl inh: 3.3

What do the screens show for `O=C(N/N=C/c1cccs1)c1cc(-c2cccc3ccccc23)n[nH]1`?
Env fusion inh: -76.6; EWS-Fli block: 25.1; FN deposition inh: 11.9; PAX8 reporter: -17.1; FGF22 binding: 43.7*

How did O=C(Cc1ccccn1)N1CC2(C1)[C@H](c1ccccc1)[C@@H](CO)N2C(=O)c1ccncc1 do in these assays?
PGC1a acetyl inh: -2.7; EWS-Fli block: -6.9; FN deposition inh: -10.8; PAX8 reporter: 0.6; FGF22 binding: -0.1

What do the screens show for `Cc1noc(C)c1NC(=O)Nc1ccc2c(c1)C(=O)N([C@H](C)CO)C[C@@H](C)[C@@H](CN(C)Cc1ccncc1)O2`?
PGC1a acetyl inh: -3.8; EWS-Fli block: 5.6; PAX8 reporter: 6.4; FGF22 binding: 0.0

Results for Cc1cc(NC(=O)CCCS(=O)(=O)c2nc(-c3cccs3)cc(C(F)(F)F)n2)no1 ?
Env fusion inh: -4.5; PGC1a acetyl inh: -12.1; FN deposition inh: 1.3; PAX8 reporter: 106.1*

What do the screens show for `CC(=O)NC(c1ccc(N(C)C)cc1)c1cc(Cl)c2cccnc2c1O` (stereo unspecified)?
Env fusion inh: 45.3; PGC1a acetyl inh: 7.7; EWS-Fli block: 24.4; FN deposition inh: 5.1; PAX8 reporter: 84.6*; FGF22 binding: 0.1

Results for C[C@H](CO)N1C[C@H](C)[C@@H](CN(C)C(=O)Cc2ccccc2)OCCCC[C@H](C)Oc2ccc(NC(=O)Nc3ccccc3)cc2C1=O ?
Env fusion inh: -11.5[16.7 µM]; PGC1a acetyl inh: 0.2; EWS-Fli block: 1.9; FN deposition inh: -9.3; PAX8 reporter: 4.4; FGF22 binding: 0.3

Screening results from PubChem.
